18 compounds from ChEMBL document CHEMBL4308900, “Synthesis and identification of 2,4-bisanilinopyrimidines bearing 2,2,6,6-tetramethylpiperidine-N-oxyl as potential Aurora A inhibitors” (Bioorg Med Chem, 2019) can be followed below.

One test relates to HepG2. Nature of the test: Antiproliferative activity against human HepG2 cells after 48 hrs by MTT assay. The test is classed as functional. In short, it runs like this: (§1)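 MTT assay: cells attached 4–6 h at 37 °C, 5% CO2, then exposed 48 h to graded concentrations from DMSO stocks; 5 mg/mL MTT added for 4 h, formazan dissolved in DMSO, absorbance at 490 nm. GI50 from log plot of percent of control versus concentration; mean of three independent experiments.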
(Formazan colour is commonly taken as a measure of viable cells.)

The target of a further test is Aurora kinase B (Homo sapiens, UniProt Q96GD4). Nature of the test: Inhibition of Aurora B (unknown origin) using kemptide acetate salt as substrate after 30 mins by kinase-Glo luminescence method. (Kinase-Glo reads ATP consumption through a luciferase reaction.)
Another test deals with T1, Aurora kinase A (Homo sapiens, UniProt O14965).
T1 sequence (O14965 whole entry): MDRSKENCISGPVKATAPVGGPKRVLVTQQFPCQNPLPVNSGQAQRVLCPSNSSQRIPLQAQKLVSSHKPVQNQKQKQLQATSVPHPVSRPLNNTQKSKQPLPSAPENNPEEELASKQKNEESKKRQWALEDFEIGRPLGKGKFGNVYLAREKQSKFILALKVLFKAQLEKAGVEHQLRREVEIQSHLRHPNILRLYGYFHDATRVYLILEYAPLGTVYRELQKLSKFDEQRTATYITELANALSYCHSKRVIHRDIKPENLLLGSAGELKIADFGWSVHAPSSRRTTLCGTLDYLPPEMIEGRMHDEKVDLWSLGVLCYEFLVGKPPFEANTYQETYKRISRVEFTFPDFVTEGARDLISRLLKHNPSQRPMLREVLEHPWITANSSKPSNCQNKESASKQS
Nature of the test: Inhibition of Aurora A (unknown origin) using kemptide acetate salt as substrate after 30 mins by kinase-Glo luminescence method.

Test [1] has as its system HeLa. Nature of the test: Antiproliferative activity against human HeLa cells after 48 hrs by MTT assay. The class given is functional. The method in brief: as §1
The subject of another test is A549. In words: Antiproliferative activity against human A549 cells after 48 hrs by MTT assay. The test is classed as functional. The method in brief: as §1
For another test, the system named is LoVo. In words: Antiproliferative activity against human LoVo cells after 48 hrs by MTT assay. The class given is functional. In short, it runs like this:
as §1

For test [2], the system named is HeLa. Nature of the test: Cell cycle arrest in human HeLa cells assessed as accumulation at G2/M phase at 5 uM after 12 hrs by propidium iodide staining-based flow cytometric analysis (reference value: 23.57%). The test is classed as functional. In short, it runs like this:
(§2)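 HeLa cells exposed 12 h to 1 or 5 μM compound diluted from DMSO (DMSO control), fixed, stained with propidium iodide; DNA content measured by flow cytometry and G1, S, G2/M fractions calculated from the DNA histogram.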
(A flow cytometer gives signals particle by particle.)

For test [3], the system named is HeLa. Nature of the test: Induction of microtubule disruption in human HeLa cells at 1 uM after 24 hrs by DAPI staining based immunofluorescence microscopic analysis. The test is classed as functional, cell-based. The method in brief: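 HeLa cells on coverslips treated 24 h (0.1 or 1 μM; DMSO control); fixed in 4% paraformaldehyde, permeabilised in 0.1% Triton X-100 with 2% BSA, anti-α-tubulin overnight at 4 °C, FITC secondary 2 h room temperature, DAPI for DNA; confocal imaging.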

Test [4] deals with HeLa. Nature of the test: Cell cycle arrest in human HeLa cells assessed as accumulation at G1 phase at 5 uM after 12 hrs by propidium iodide staining-based flow cytometric analysis (reference value: 70.68%). The class given is functional. In short, it runs like this:
as §2

For test [5], the system named is HeLa. Nature of the test: Cell cycle arrest in human HeLa cells assessed as accumulation at S phase at 5 uM after 12 hrs by propidium iodide staining-based flow cytometric analysis (reference value: 5.74%). The class given is functional. In short, it runs like this: as §2
Test [6] deals with HeLa. Nature of the test: Cell cycle arrest in human HeLa cells assessed as decrease in cyclin B1 protein expression at 5 uM after 12 hrs by Western blot analysis. The class given is functional, cell-based. In short, it runs like this: (§3)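 HeLa cells treated 12 h (0.1, 1, 5 μM for apoptosis proteins); lysed in Tris pH 7.5/NP-40/SDS buffer with protease inhibitors, equal protein on 10% SDS-PAGE, PVDF, 5% BSA block, primary antibodies overnight at 4 °C, β-actin loading control; mean ± SD.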

For test [7], the system named is HeLa. In words: Cell cycle arrest in human HeLa cells assessed as decrease in cdc2 protein expression at 5 uM after 12 hrs by Western blot analysis. The test is classed as functional, cell-based. In short, it runs like this: as §3

Calls of active or inactive are those of the source. The calls are words filed in the database; no cut-off is given here. A value given as a limit tells only on which side of the number the result lay.

Chain of Aurora kinase B (Q96GD4 whole entry): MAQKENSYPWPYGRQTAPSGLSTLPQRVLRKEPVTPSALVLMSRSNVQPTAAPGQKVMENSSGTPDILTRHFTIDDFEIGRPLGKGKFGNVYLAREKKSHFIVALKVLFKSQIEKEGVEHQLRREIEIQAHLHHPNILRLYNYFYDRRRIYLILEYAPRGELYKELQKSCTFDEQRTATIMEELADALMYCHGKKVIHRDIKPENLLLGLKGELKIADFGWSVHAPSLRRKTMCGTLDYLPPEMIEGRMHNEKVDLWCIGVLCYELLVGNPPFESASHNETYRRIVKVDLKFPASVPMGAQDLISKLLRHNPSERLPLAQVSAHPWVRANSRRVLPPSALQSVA

Broadly, the GI50 is the concentration that inhibits growth by half. Broadly, the IC50 is the midpoint of a concentration-inhibition curve. In the case of `CC1(C)CC(NC(=O)c2ccc(Nc3ncc([N+](=O)[O-])c(Nc4ccc(O)cc4)n3)cc2)CC(C)(C)N1[O]`, the GI50 was determined as 21.5 µM in the test on HepG2 (HepG2, 48 h); 34.3 µM with HeLa [1]; 14.3 µM in the test with A549 (A549, 48 h); 43.8 µM with LoVo. The IC50 at Aurora kinase B turned out to be 3.5 nM; at Aurora kinase A it was 0.59 nM.

For `CC1(C)CC(NC(=O)c2ccc(Nc3ncc(Br)c(Nc4ccccc4Cl)n3)cc2)CC(C)(C)N1[O]`, the GI50 in the test with HepG2 (HepG2, 48 h) was found to be 2.1 µM; with HeLa [1] it was 9.6 µM; in the test with A549 (A549, 48 h), 3.8 µM; in the test with LoVo it was 3.2 µM. Besides, the results for the IC50 on Aurora kinase B and at Aurora kinase A were 2.67 nM and 0.46 nM, respectively.

In the case of `CC1(C)CC(NC(=O)c2ccc(Nc3ncc([N+](=O)[O-])c(Nc4ccc(C(=O)Nc5ccccc5Cl)cc4)n3)cc2)CC(C)(C)N1[O]`, the GI50 with HepG2 (HepG2, 48 h) turned out to be 3.4 µM; in the test on HeLa [1], 23.2 µM; with A549 (A549, 48 h) it was 2.5 µM; with LoVo it was 28.5 µM. In addition, the IC50 was 3.07 nM at Aurora kinase B and 5.48 nM on Aurora kinase A.

Turning to `Cc1cc(Nc2cc(N3CCN(C)CC3)nc(Sc3ccc(NC(=O)C4CC4)cc3)n2)n[nH]1`, the Activity in the test on HeLa [2] stood at 39%; with HeLa [4], 34.4%; with HeLa [5], 26.6%. Besides, in the test on HeLa [3], the result was inactive. Also, the GI50 amounted to 53.3 µM in the test with HepG2, 46.2 µM with HeLa [1], 35.8 µM with A549 and 45.3 µM with LoVo. For the same compound, the outcome in the test with HeLa [6] and with HeLa [7] was Active.

Consider `CC1(C)CC(NC(=O)c2ccc(Nc3ncc([N+](=O)[O-])c(Nc4ccccc4O)n3)cc2)CC(C)(C)N1[O]`, for which the GI50 was 3.7 µM in the test on HepG2 (HepG2, 48 h); 13.9 µM in the test on HeLa [1]; 11.2 µM in the test with A549 (A549, 48 h); 28.3 µM with LoVo. For the same compound, the IC50 at Aurora kinase B amounted to 11.3 nM; on Aurora kinase A, 8.5 nM.

On to `CC1(C)CC(NC(=O)c2ccc(Nc3ncc([N+](=O)[O-])c(Nc4ccc(C(=O)Nc5ccc(Cl)cc5)cc4)n3)cc2)CC(C)(C)N1[O]`, for which the GI50 with HepG2 (HepG2, 48 h) stood at 24.1 µM; in the test on HeLa [1] it was 53 µM; in the test with A549 (A549, 48 h), 17.2 µM; in the test with LoVo, 46.3 µM. The IC50 at Aurora kinase B was 0.67 nM; on Aurora kinase A, 20 nM.

As to `CC1(C)CC(NC(=O)c2ccc(Nc3ncc([N+](=O)[O-])c(Nc4cccc(O)c4)n3)cc2)CC(C)(C)N1[O]`, the GI50 in the test on HepG2 (HepG2, 48 h) came out at 21.7 µM; in the test with HeLa [1], 36.5 µM; with A549 (A549, 48 h), 13.2 µM; with LoVo, 39.6 µM. Moreover, the IC50 came to 3.5 nM on Aurora kinase B and 0.14 nM on Aurora kinase A.

Take `CC1(C)CC(NC(=O)c2ccc(Nc3nc(Nc4ccc(C(=O)O)cc4)ncc3Cl)cc2)CC(C)(C)N1[O]`: the GI50 was 48.2 µM with HepG2, 56.5 µM with HeLa [1], above 100 µM with A549 and 56.6 µM in the test on LoVo.

For the compound `CC1(C)CC(NC(=O)c2ccc(Nc3ncc([N+](=O)[O-])c(Nc4ccc(C(=O)Nc5cccc(Cl)c5)cc4)n3)cc2)CC(C)(C)N1[O]`, the GI50 in the test on HepG2 (HepG2, 48 h) was 12.5 µM; in the test with HeLa [1], 49.5 µM; in the test on A549 (A549, 48 h), 14.2 µM; in the test on LoVo, 39.6 µM. Besides, the values for the IC50 at Aurora kinase B and on Aurora kinase A were 27 nM and 0.11 nM, respectively.

With `CN1CCC(NC(=O)c2ccc(Nc3ncc(F)c(Nc4ccc(C(=O)Nc5ccccc5Cl)cc4)n3)cc2)CC1`, the concentration for 50% growth inhibition (GI50) in the test on HepG2 (HepG2, 48 h) turned out to be 13.4 µM; with HeLa [1], 11.3 µM; in the test with A549 (A549, 48 h) it was 8.9 µM; in the test on LoVo, 12.4 µM. The results for the IC50 on Aurora kinase B and on Aurora kinase A were 49.1 nM and 2.28 nM, respectively.

Consider `CC1(C)CC(NC(=O)c2ccc(Nc3ncc([N+](=O)[O-])c(Nc4ccccc4Cl)n3)cc2)CC(C)(C)N1[O]`, for which the GI50 in the test with HepG2 (HepG2, 48 h) came to 3.7 µM; with HeLa [1], 53.1 µM; in the test on A549 (A549, 48 h), 2.8 µM; in the test with LoVo, 35.2 µM. The IC50 came out at 3.29 nM on Aurora kinase B and 1.86 nM at Aurora kinase A.

`CC1(C)CC(NC(=O)c2ccc(Nc3nc(Nc4ccc(C(=O)O)cc4)ncc3[N+](=O)[O-])cc2)CC(C)(C)N1[O]`: the GI50 in the test with HepG2 is 11.8 µM; in the test with HeLa [1], 27.3 µM; in the test with A549, 29.6 µM; in the test on LoVo it was 27.4 µM.

Turning to `CC1(C)CC(NC(=O)c2ccc(Nc3nc(Nc4ccc(C(=O)O)cc4)ncc3F)cc2)CC(C)(C)N1[O]`, the GI50 with HepG2 amounted to 26.8 µM; in the test with HeLa [1], 21.3 µM; in the test with A549, 18.5 µM; in the test with LoVo, 65.3 µM.

Turning to `CC1(C)CC(NC(=O)c2ccc(Nc3nc(Nc4ccc(C(=O)O)cc4)ncc3Br)cc2)CC(C)(C)N1[O]`, the GI50 in the test with HepG2 is 35.8 µM; in the test with HeLa [1], above 100 µM; with A549, above 100 µM; in the test with LoVo, above 100 µM.

Consider `CC1(C)CC(NC(=O)c2ccc(Nc3ncc([N+](=O)[O-])c(Nc4cccc(Cl)c4)n3)cc2)CC(C)(C)N1[O]`, for which the GI50 came to 42.1 µM with HepG2 (HepG2, 48 h); 43.2 µM in the test on HeLa [1]; 31.3 µM in the test with A549 (A549, 48 h); 67.8 µM in the test on LoVo. In addition, the IC50 at Aurora kinase B turned out to be 19.5 nM; on Aurora kinase A, 0.62 nM.

With `CC1(C)CC(NC(=O)c2ccc(Nc3ncc(F)c(Nc4ccccc4Cl)n3)cc2)CC(C)(C)N1[O]`, the GI50 with HepG2 (HepG2, 48 h) turned out to be 1.2 µM; in the test with HeLa [1], 8.4 µM; with A549 (A549, 48 h) it was 2.3 µM; with LoVo it was 2.7 µM. Further, the values for the IC50 on Aurora kinase B and at Aurora kinase A were 1.11 nM and 0.18 nM, respectively.

Turning to `CC1(C)CC(NC(=O)c2ccc(Nc3ncc([N+](=O)[O-])c(Nc4ccc(Cl)cc4)n3)cc2)CC(C)(C)N1[O]`, the GI50 was 13 µM in the test on HepG2 (HepG2, 48 h); 33.3 µM in the test on HeLa [1]; 5.6 µM with A549 (A549, 48 h); 27.8 µM with LoVo. The IC50 at Aurora kinase B was determined as 0.34 nM; on Aurora kinase A, 1.61 nM.

Consider `CC1(C)CC(NC(=O)c2ccc(Nc3ncc(Cl)c(Nc4ccccc4Cl)n3)cc2)CC(C)(C)N1[O]`, for which the GI50 with HepG2 (HepG2, 48 h) turned out to be 1.6 µM; in the test with HeLa [1], 10.2 µM; in the test on A549 (A549, 48 h), 3.6 µM; in the test with LoVo, 3.2 µM. The IC50 turned out to be 0.29 nM at Aurora kinase B and 0.19 nM on Aurora kinase A.
